The values below come from ChEMBL document CHEMBL1146609, “Synthesis of water-soluble prodrugs of BMS-191011: a maxi-K channel opener targeted for post-stroke neuroprotection” (Bioorg Med Chem Lett, 2003).

Data set [1] is described as follows: Solubility in water at 4.2 pH. The data set is classed as physicochemical. As to conditions: pH 4.2, read-out: S. An outline of the steps: (§1)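 Aqueous solubility (mg/mL), measured with the pH of the resulting solution recorded.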
The species entered for data set [2] is Rattus norvegicus. The data set is described as follows: Percentage converted to BMS-191011 after 30 min incubation in rat plasma at 37 degree C; Converted to an unknown compound. It is filed as ADME, organism-based. As to conditions: 0.5 h. The gist of the method:
(§2)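 Prodrug was incubated in rat plasma for 30 min at 37 °C. The percentage converted to the parent BMS-191011 was then determined.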

The nature of data set [3]: Solubility in water at 7.0 pH. It is filed as physicochemical. As to conditions: pH 7, read-out: S.
Data set [4] can be described thus: Solubility in water at 8.4 pH. It is filed as physicochemical. As to conditions: pH 8.4.
Data set [5] is filed under the species Rattus norvegicus. Briefly: […] expressed as percentage of compound remains at 24 hr in PEG400/Water, 1:1; Not stable. It is filed as ADME, organism-based.
Data set [6] in a line: Solubility in water at 5.5 pH. As to conditions: pH 5.5, read-out: S. It is filed as physicochemical. An outline of the steps:
as §1

Data set [7] is described as follows: Solubility in water at 7.2 pH. The data set is classed as physicochemical. As to conditions: pH 7.2, read-out: S. An outline of the steps:
as §1

The species entered for data set [8] is Rattus norvegicus. The data set is described as follows: Percentage converted to BMS-191011 after 30 min incubation in rat plasma at 37 degree C. It is filed as ADME, organism-based. As to conditions: 0.5 h. An outline of the steps:
as §2

The nature of data set [9]: Solubility in water at 7.5 pH. As to conditions: pH 7.5, read-out: S. The data set is classed as physicochemical.
The nature of data set [10]: Solubility in water at 2.4 pH. The data set is classed as physicochemical. As to conditions: pH 2.4, read-out: S.
Data set [11] in a line: Area under curve was determined. The data set is classed as ADME, organism-based. As to conditions: rat, in vivo. The gist of the method: (§3)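 Male SD rats (N=3) given prodrug by IV infusion at 1.7 mg/kg (equivalent to 1 mg/kg parent), vehicle PEG-400/water 1:1. Blood samples were mixed at once with an equal volume of water, quenched with four volumes of acetonitrile and stored at -20 °C. Prodrug and parent were measured by two separate LC/MS/MS assays. Mean ±SD.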

Data set [12] in a line: Solubility in deionized water. The data set is classed as physicochemical. As to conditions: read-out: S. An outline of the steps:
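Solubility of the prodrug (mg/mL) in deionized water.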

The test system of data set [13] is Rattus norvegicus. The data set is described as follows: Percent reduction of neocortical infract volume in 29 rats after IV administration (2h post MCA)at a dose of […]. The data set is classed as functional. The gist of the method:
(§4)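 Rat MCA occlusion model. Neocortical infarct volume was compared with vehicle controls (2% DMSO/98% propylene glycol) in the same study. Statistics by ANOVA with Dunnett's t-test, p<0.05; 28–29 animals per group.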

Data set [14] deals with Rattus norvegicus. Briefly: Percent reduction of neocortical infract volume in 28 rats after IV administration (2h post MCA) at a dose of […]. It is filed as functional. An outline of the steps:
as §4

Data set [15] is described as follows: Volume distribution was determined. It is filed as ADME, organism-based. As to conditions: rat, in vivo; read-out: Vdss. An outline of the steps: as §3
Data set [16] is described as follows: […] expressed as percentage of compound remains at 24 hr in PEG400/Water, 1:1. The data set is classed as ADME, organism-based. As to conditions: read-out: Prodrug remains. The gist of the method: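 Chemical stability in PEG400/water (1:1) solution, given as the percentage of prodrug remaining after 24 h.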
The nature of data set [17]: t1/2 (apparent elimination)of the compound was determined. The data set is classed as ADME, organism-based. As to conditions: rat, in vivo. An outline of the steps: as §3
Data set [18] is described as follows: Plasma clearance was determined. It is filed as ADME, organism-based. As to conditions: rat. The gist of the method: as §3
Data set [19] deals with Rattus norvegicus. The data set is described as follows: Percent reduction of neocortical infract volume in 28 rats after IV administration (2h post MCA)at a dose of […]. The data set is classed as functional. The gist of the method: as §4

≈ marks a conversion by molar mass, not a printed value. Where “and” joins values, the source holds several entries; their conditions need not be identical. Equal values may be shown once.

Broadly, the AUC is concentration integrated over time. The half-life is the time in which the quantity being followed falls by half. As usually defined, the clearance is a measure of how efficiently the substance is removed, as volume per time. Higher therefore signals a high capacity for elimination.

With `CS(=O)(=O)[O-].C[N+](C)(C)CC(=O)OCOc1ccc(Cl)cc1Cn1nc(-c2ccc(C(F)(F)F)cc2)oc1=O`, in data set [1], the solubility stood at 4.5 mg/mL. Besides, the Conversion result in the data set filed under Rattus norvegicus [2] is “Converted to an unknown compound”.
With `O=c1oc(-c2ccc(C(F)(F)F)cc2)nn1Cc1cc(Cl)ccc1OCOP(=O)(O)O`, the solubility in [3] is 6.1 mg/mL (≈ 12.7 mM); in data set [4], more than 16 mg/mL. In the data set listed under Rattus norvegicus [5], the Prodrug remains entry is given as “Not stable”.
Take `O=c1oc(-c2ccc(C(F)(F)F)cc2)nn1Cc1cc(Cl)ccc1OP(=O)(O)O`: the solubility in [6] came to 4.9 mg/mL (≈ 10.9 mM); in [7] it was 14.6 mg/mL (≈ 32.4 mM). The molecule also showed a Conversion in the data set listed under Rattus norvegicus [8] of 0%.
For `O=C(OCOP(=O)(O)O)Oc1ccc(Cl)cc1Cn1nc(-c2ccc(C(F)(F)F)cc2)oc1=O`, the solubility in [9] came to 0.004 mg/mL (≈ 0.00762 mM); in data set [10], 0.055 mg/mL (≈ 0.105 mM). Also, the Prodrug remains entry in the data set filed under Rattus norvegicus [5] is on record as “Not stable”.
As to `CS(=O)(=O)[O-].C[N+](C)(C)CCCC(=O)OCOc1ccc(Cl)cc1Cn1nc(-c2ccc(C(F)(F)F)cc2)oc1=O`, the AUC in data set [11] turned out to be 1.26 µg·h/mL. The solubility in data set [12] is more than 25 mg/mL. Besides, the Reduction is -16% in the data set with Rattus norvegicus [13]; -13% with Rattus norvegicus [14]; -14% and -12% and -17% with Rattus norvegicus [19]. Also, the Vd in data set [15] came to 2.6 L/kg. Also, in data set [16], the remaining at 24 h was more than 97%. For the same molecule, the half-life in data set [17] is 2.7 h. The Conversion in the data set listed under Rattus norvegicus [8] is recorded as more than 80%. Besides, the clearance in data set [18] is 1.37 L/h/kg.
On to `CS(=O)(=O)[O-].C[N+](C)(C)CC(=O)c1ccc(Cl)cc1Cn1nc(-c2ccc(C(F)(F)F)cc2)oc1=O`, for which the remaining at 24 h in data set [16] was more than 90%.
In data set [11], `O=c1oc(-c2ccc(C(F)(F)F)cc2)nn1Cc1cc(Cl)ccc1O` returned an AUC of 0.0524 µg·h/mL. For the same molecule, the half-life in [17] is 1.2 h.
For `CS(=O)(=O)[O-].C[N+](C)(C)CCC(=O)Oc1ccc(Cl)cc1Cn1nc(-c2ccc(C(F)(F)F)cc2)oc1=O`, the solubility in [12] is more than 4 mg/mL. Further, the remaining at 24 h in data set [16] is more than 90%. Besides, the Conversion in the data set listed under Rattus norvegicus [8] came out at 100%.
For the molecule `CS(=O)(=O)[O-].C[N+](C)(C)CCOC(=O)Oc1ccc(Cl)cc1Cn1nc(-c2ccc(C(F)(F)F)cc2)oc1=O`, the remaining at 24 h in data set [16] was determined as 72%. In the data set listed under Rattus norvegicus [8], this molecule showed a Conversion of 100%.
`CS(=O)(=O)[O-].C[N+](C)(C)CCCC(=O)Oc1ccc(Cl)cc1Cn1nc(-c2ccc(C(F)(F)F)cc2)oc1=O`: the solubility in [12] is more than 4 mg/mL. In addition, the remaining at 24 h in data set [16] is more than 90%. The Conversion in the data set listed under Rattus norvegicus [8] was 95%.
